According to the array DNA melting data of Ke et al. (doi:10.1101/2024.01.08.574731):

Key:
[1] = folding enthalpy; higher = less favourable; fluorescence melt of hairpins on a sequencing array, two-state fit; details: sodium 0.088 M
In short: (§1)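 Folding enthalpy and melting temperature were estimated with bootstrapped two-state fits and combined across four replicates by inverse-variance weighting, with fitted temperatures raised by 9.35 °C to match UV melts. The data were Cy3 fluorescence of library hairpins, with annealed Cy3 and quencher oligos, on a sequenced MiSeq flow cell in 50 mM Na-HEPES pH 8.0, 25 mM NaCl, imaged in 2.5 °C steps up to 60 °C and normalised to pre-quench Cy3 and control constructs.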

[2] = melting temperature; fluorescence melt of hairpins on a sequencing array, two-state fit, raised by 9.35 °C to match UV melts; details: sodium 0.088 M
In short: as §1

Row | Sequence | folding enthalpy [1] [kcal/mol] | Tm [2] [°C]
1 | GGTCAGGGAAACTTGACC (((((.(....).))))) | -37.9 | 49.5
2 | GAGTCACGAAAGTGCCTC (((.(((....))).))) | -23.5 | 50
3 | GATCATTAGTATGATC ((((((....)))))) | -31.8 | 45.2
4 | GCGTTATCGAAAGATCGC (((..(((....)))))) | -26.1 | 44.3
5 | CGCTCGGAAACGATCGCG ((((((....)))..))) | -24.2 | 40.2
6 | GCGTAGTCACGC ((((....)))) | -21.2 | 51.5
7 | GTGAACGGAAACGTTTAC ((.((((....)))).)) | -29.6 | 46.9
8 | GCCTAACCGAAAGGTGGC (((..(((....)))))) | -23.2 | 53.2
9 | GCCTACGAAAGTACCGGC ((((((....)))..))) | -25.6 | 36.9
10 | GCAACCGAAAGGTCTTGC ((((((....)))..))) | -16.5 | 35.7
11 | GCCTTCGAAAGAAAAGGC ((((((....)))..))) | -27.7 | 45.7
12 | GAATATGGAAACGTATTC (((((.(....).))))) | -25.3 | 34.2
13 | GCGTACCCGAAAGGGCGC (((..(((....)))))) | -22.1 | 56.4
14 | GTGCAGAAATGCAC (((((....))))) | -25.6 | 57.1
15 | GAGAACCGAAAGGTGCTC (((.(((....))).))) | -34.3 | 56.5
16 | GAGATACGAAAGTAACTC (((.(((....))).))) | -26 | 44.7
17 | GAGCATGGAAACGTGCTC (((((.(....).))))) | -47.3 | 52.9
18 | GAGAAACCGAAAGGTCTC (((..(((....)))))) | -16.8 | 34.1
19 | GATCGCCCAGGCGATC ((((((....)))))) | -25.1 | 68.2
20 | GCATAGCGAAAGCTGCGC ((..(((....)))..)) | -21 | 61.3
21 | GGCCTTGGAAACAAGACC ((.((((....)))).)) | -29.1 | 44.7
22 | GATCAGAGCGCTGATC ((((((....)))))) | -27.4 | 49.1
23 | GAGTACGAAAGTACACTC ((((((....)))..))) | -16.2 | 48.3

Row | Sequence | folding enthalpy [1] [kcal/mol] | Tm [2] [°C]
24 | ATGGAGAAATCCAT (((((....))))) | -14.6 | 36
25 | GTGCCCTCGAAAGAGCAC (((..(((....)))))) | -18.8 | 43
26 | GGACGCGGAAACGTGTCC ((((.((....)).)))) | -43.4 | 62.2
27 | GCACACGAAAGTGAGTGC ((((((....)))..))) | -30.9 | 51.7
28 | GCATCTCGAAAGAGTGC (((.(((....)))))) | -49.8 | 53.4
29 | GACACCCGAAAGGGGTC (((.(((....)))))) | -18.5 | 54.8
30 | GTAATGCCGAAAGGCTAC (((..(((....)))))) | -9.18 | 26.8
31 | GACCCCGGAAACAGGGTC (((((.(....).))))) | -29.5 | 48.8
32 | GCTGGCGGAAACGCCAAC (.(((((....))))).) | -11.2 | 43.7
33 | GCGCGCGGAAACGCGCAC (.(((((....))))).) | -7.45 | 65.3
34 | GCCATCGAAAGATCTGGC ((((((....)))..))) | -25.9 | 36.1
35 | GAGTCACGAAAGTGGCTC (((.(((....))).))) | -39.4 | 64.7
36 | GATCAGGGAAACCTGACC (.(((((....))))).) | -17.2 | 36.3
37 | GTCGGCGAAAGCCCCGAC ((((((....)))..))) | -15.6 | 41.8
38 | GGTTTTGGAAACAAAATC (.(((((....))))).) | -33.4 | 41.5
39 | GATCTGTAGGCAGATC ((((((....)))))) | -45 | 51.9
40 | GTTTCCGAAAGGAAAAAC ((((((....)))..))) | -15.1 | 36.8
41 | GCACGCGGAAACGCGCGC ((.((((....)))).)) | -23.5 | 68.5
42 | GCGTGGCGAAAGCAAGGC ((.(.((....)).).)) | -18.8 | 46.6
43 | GGATGAGAAATCATCC ((((((....)))))) | -42.4 | 52.9
44 | GGCACCGGAAACGGTGTC (.(((((....))))).) | -24.8 | 59.9
45 | GATATGGGAAACTATATC (((((.(....).))))) | -23.2 | 33.8
46 | GCACTTGCGAAAGCATGC (((..(((....)))))) | -10.8 | 38.6

Row | Sequence | folding enthalpy [1] [kcal/mol] | Tm [2] [°C]
47 | GATCCGAGCACGGATC ((((((....)))))) | -38.2 | 58.5
48 | GACTCCGAAAGGATCGTC ((((((....)))..))) | -23.3 | 42.1
49 | GATCGAAAATCGATC ((((((...)))))) | -29.9 | 47.6
50 | GTACGGGGAAACCCGCAC ((.((((....)))).)) | -18.6 | 54.3
51 | GACGACACGAAAGTGGTC (((..(((....)))))) | -15.3 | 41.2
52 | GATCTCTTCGAGATC ((((((...)))))) | -36.9 | 55.4
53 | GATCCTAAAGAGGATC ((((((....)))))) | -31.3 | 46.1
54 | GATCTCCCGAAAGGGATC (((..(((....)))))) | -9.21 | 29.6
55 | GAGGAGCGAAAGCTCTC (((.(((....)))))) | -9.17 | 48.2
56 | GGAATTCGAAAGAATCC (((.(((....)))))) | -20.9 | 39
57 | GATCCGTATACGGATC ((((((....)))))) | -45.4 | 62.1
58 | GAGATACGAAAGTACTC (((.(((....)))))) | -19.9 | 36.7
59 | GCTATCGAAAGATTGAGC ((((((....)))..))) | -20.5 | 32.9
60 | GAAACGCCGAAAGGCTTC (((..(((....)))))) | -7.92 | 23.1
61 | GCAAATGGAAACATCTGC (((.(((....))).))) | -20.3 | 33
62 | GATGCCGAAAGGCACATC ((((((....)))..))) | -8.64 | 33.3
63 | GCACGGGGAAACCCATGC (((.(((....))).))) | -29.5 | 47
64 | GGTACCGGAAACGGTACC (((((((....))))))) | -30.5 | 69
65 | GGGTCCCCGAAAGGGCCC (((..(((....)))))) | -23.1 | 56
66 | GCCTCTACGAAAGTAGGC (((..(((....)))))) | -12.2 | 47.9
67 | GGTATGCGAAAGCAAACC (((.(((....))).))) | -30.2 | 53
68 | GATCAACGCTTTGATC ((((((....)))))) | -44.1 | 46.4
69 | TCTTCGAAAGAAGA (((((....))))) | -18.8 | 45.8

Row | Sequence | folding enthalpy [1] [kcal/mol] | Tm [2] [°C]
70 | GTGGTGGGAAACCATCGC (.(.(((....))).).) | -24.9 | 41.6
71 | GGTATCCGAAAGGACACC (((.(((....))).))) | -25.2 | 47.5
72 | GACTTAGGAAACCAAGTC (((((.(....).))))) | -30.6 | 36
73 | GATCGGGACCCCGATC ((((((....)))))) | -39.4 | 62.4
74 | GAACTGAAAAGTTC (((((....))))) | -24.3 | 46.6
75 | GCTCGCGAAAGCGGAAGC ((((((....)))..))) | -16.3 | 53.2
76 | GATCACGGAAGTGATC ((((((....)))))) | -29.3 | 68.9
77 | GGGTTAGGAAACTGACTC (.((.((....)).)).) | -12.3 | 27.7
78 | GGATCAGCGAAAGCTTCC (((..(((....)))))) | -12.7 | 30.7
79 | GCAAGCGAAAGCTGGTGC ((((((....)))..))) | -20.9 | 47.6
80 | GATCTTCTACAAGATC ((((((....)))))) | -30.3 | 41.9
81 | CGCGGAAGGTCCGCG ((((((...)))))) | -27.1 | 69.2
82 | GCGGTCGAAAGACGGCGC ((((((....)))..))) | -31.3 | 63.9
83 | GCGAATACTCGC ((((....)))) | -22.1 | 46.2
84 | GATCTCCACTGAGATC ((((((....)))))) | -40.7 | 51.7
85 | GCATCGCGAAAGCAACGC ((.(.((....)).).)) | -13.5 | 40.6
86 | GGACGACCGAAAGGTTCC (((..(((....)))))) | -13.8 | 31.3
87 | GAGCTGCCGAAAGGCCTC (((..(((....)))))) | -11.3 | 32.7
88 | GGTTGCGAAAGCATAACC ((((((....)))..))) | -20.5 | 45.9
89 | GTGACTGGAAACAGTCGC (.(((((....))))).) | -30.6 | 56.2
90 | GCACATGGAAACATGCGC ((.((((....)))).)) | -48.8 | 49.9
91 | GCTCTCGAAAGAGGTAGC ((((((....)))..))) | -25.4 | 38.4
92 | GATCACTAGAGTGATC ((((((....)))))) | -40.8 | 56.4
